These results are taken from paper PMC9044438 (Cell reports, 2022).

This assay deals with HCT116 cells. The assay can be described thus: RNA-seq of nuclear RNA from HCT116 cells electroporated with peptide. In kind it is cell-based, human. The conditions noted are these: 10 μM Nutlin-3a, 3 h, versus DMSO. The procedure, abridged: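 HCT116 cells were trypsinized and electroporated with 0 or 10 μM peptide into antibiotic-free McCoy's 5A (serum-free in the second run). They then went to medium with 0.1% DMSO or 10 μM Nutlin-3a, plus 200 nM peptide in peptide wells, for 3 h at 37°C. Nuclei were isolated in 0.5% NP-40 lysis buffer, and nuclear RNA was TRIzol-extracted with extra phenol/chloroform cleanup.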

For the molecule `COc1ccc(C2=N[C@@H](c3ccc(Cl)cc3)[C@@H](c3ccc(Cl)cc3)N2C(=O)N2CCNC(=O)C2)c(OC(C)C)c1` [Nutlin-3a], the “expression of p53 target genes” value was “induced expression of p53 target genes”.
